A word on the MIC: it is the least concentration at which growth counts as inhibited. The low end stands for a more susceptible organism, the high end for a less susceptible organism. By CC50 is commonly meant the concentration giving 50% cytotoxicity.

Data set [1] is described as follows: Inhibition of Staphylococcus aureus recombinant BPL using 3H-biotin as substrate after 10 mins by liquid scintillation counting analysis. The conditions noted are these: read-out: Ki(app). The method in brief:
(§1)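 In vitro biotinylation assay measuring radiolabeled biotin incorporation onto an acceptor protein by each recombinant BPL, run at varying inhibitor concentrations. Apparent Ki was fitted with the Morrison tight-binding equation, accounting for the BPL concentration in the assay. It was then extrapolated using each enzyme's apparent K_M for biotin, assuming inhibition competitive with biotin.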

Data set [2] can be described thus: Inhibition of Klebsiella pneumonia recombinant BPL using 3H-biotin as substrate after 10 mins by liquid scintillation counting analysis. Also noted: species or system Klebsiella pneumoniae. The note with it: read-out: Ki(app). An outline of the steps: as §1
Data set [3] is described as follows: Inhibition of Acinetobacter calcoaceticus recombinant BPL using 3H-biotin as substrate after 10 mins by liquid scintillation counting analysis. The conditions noted are these: read-out: Ki(app). The method in brief: as §1
A short description of data set [4]: Inhibition of Mycobacterium tuberculosis recombinant BPL using 3H-biotin as substrate after 10 mins by liquid scintillation counting analysis. The conditions noted are these: read-out: Ki(app). The method in brief: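 Recombinant BPL activity was measured as radiolabelled biotin incorporated onto an acceptor protein, across a range of inhibitor concentrations. Apparent Ki came from the Morrison tight-binding equation, because Ki values lay within 10-fold of the BPL concentration used. Binding was treated as competitive with biotin, so values were extrapolated using the apparent KM for biotin.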

In data set [5] the test system is Staphylococcus aureus. Kind of data set: Competitive inhibition of Staphylococcus aureus recombinant BPL using 3H-biotin as substrate by Lineweaver-Burk plot analysis. An outline of the steps:
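S. aureus BPL biotinylation with ³H-biotin: enzyme velocity measured across varying biotin concentrations at inhibitor 0, 20, 100 and 200 nM. Double-reciprocal Lineweaver–Burk plots of 1/velocity vs 1/biotin were used to define the inhibition mode, with K_M and V_max compared across inhibitor levels. Points are mean ± SEM of three replicates.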

For data set [6], the system named is Mycobacterium tuberculosis. Kind of data set: Antimicrobial activity against Mycobacterium tuberculosis H37Rv after 16 to 20 hrs by two-fold microdilution broth method. Type of data set: functional. For orientation: In broth dilution the organism is exposed to a series of concentrations in liquid medium.
Data set [7] relates to Mycobacterium tuberculosis. As to the kind of experiment: Antimicrobial activity against Mycobacterium tuberculosis 37892293 after 16 to 20 hrs by two-fold microdilution broth method. Format: functional.
In data set [8] the test system is Mycobacterium tuberculosis. Kind of data set: Antimicrobial activity against Mycobacterium tuberculosis 3688023 after 16 to 20 hrs by two-fold microdilution broth method. Type of data set: functional.
Data set [9] deals with Staphylococcus aureus. Kind of data set: Antimicrobial activity against methicillin-sensitive Staphylococcus aureus after 16 to 20 hrs by two-fold microdilution broth method. Type of data set: functional.
The test system of data set [10] is Staphylococcus aureus. As to the kind of experiment: Antimicrobial activity against methicillin-resistant Staphylococcus aureus after 16 to 20 hrs by two-fold microdilution broth method. Format: functional.
For the next data set, the system named is Staphylococcus. As to the kind of experiment: Antimicrobial activity against coagulase-negative Staphylococcus after 16 to 20 hrs by two-fold microdilution broth method. Format: functional.
The test system of the next data set is Escherichia coli. Kind of data set: Antimicrobial activity against Escherichia coli ATCC 25922 after 16 to 20 hrs by two-fold microdilution broth method. Format: functional.
A further data set deals with Enterococcus faecium. Kind of data set: Antimicrobial activity against Enterococcus faecium after 16 to 20 hrs by two-fold microdilution broth method. Format: functional.
Data set [11] is described as follows: Cytotoxicity against human HepG2 cells after 24 to 48 hrs by WST-1 assay. Format: cell-based. For orientation: Tetrazolium dyes change colour on reduction, which living cells bring about.
The test system of a further data set is Enterococcus faecalis. Kind of data set: Antimicrobial activity against Enterococcus faecalis after 16 to 20 hrs by two-fold microdilution broth method. Type of data set: functional.

Each structure is given as a SMILES string. ≈ marks a conversion by molar mass, not a printed value. Calls of active or inactive are those of the source. The calls are words filed in the database; no cut-off is given here.

For `Nc1ncnc2c1ncn2[C@@H]1O[C@H](COP(=O)(O)OCCCCC[C@@H]2SC[C@@H]3NC(=O)N[C@@H]32)[C@@H](O)[C@H]1O`, the Ki in data set [1] was 18 nM; in data set [2], 482 nM; in data set [3] it was 461 nM; in data set [4], 52 nM. Further, the inhibition result in the data set on Staphylococcus aureus [5] was “Active”. In addition, the MIC in [6] was 2.5 µg/mL (≈ 4.47 µM); in [7] it was 2.5 µg/mL (≈ 4.47 µM); in data set [8], 0.5 µg/mL (≈ 0.894 µM); with Staphylococcus aureus [9], 2 µg/mL (≈ 3.57 µM); in the data set with Staphylococcus aureus [10], 2 µg/mL (≈ 3.57 µM); against Staphylococcus, 1 µg/mL (≈ 1.79 µM). Besides, the MIC against Escherichia coli, against Enterococcus faecium and with Enterococcus faecalis was over 128 µg/mL throughout. In [11], the CC50 is over 200 µg/mL.
With `Nc1ncnc2c1ncn2[C@@H]1O[C@H](CNS(=O)(=O)NC(=O)CCCC[C@@H]2SC[C@@H]3NC(=O)N[C@@H]32)[C@@H](O)[C@H]1O`, the MIC in data set [6], in [7] and in [8] was 0.1 µg/mL (≈ 0.175 µM) throughout.

(Values after ChEMBL document CHEMBL3421591, “Improved Synthesis of Biotinol-5'-AMP: Implications for Antibacterial Discovery” (ACS Med Chem Lett, 2015).)
